Bioassay records: PubChem, several laboratories
STAT1 act = activators of IFN-gamma induced STAT1 signaling | NIH 3T3 STAT1-luciferase reporter, luminescence; 100% = IFN-gamma alone, no compound | activation (% of control), % at 5.5 µM | 2.6% of 200,000 active | AID 932;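 active means activation above the screen-wide mean activation plus 3 SD, cut at about 130% in these data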;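 further: raw ratio to IFN-gamma control signal so 100% means no change and 0% no light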
NF-kB expr up = compounds increasing NF-kB expression in human neuronal cells; NF-kB reporter expression; stronger effect = higher value; fold change at 12.5 µM; 1.6% of 190,000 active; AID 1239; in the data active means fold change above about 3.3
STAT3 inh = inhibitors of IL-6 induced STAT3 signaling; 0.89% of 190,000 active; inhibition, % at 5.5 µM; U3A cells, IL-6 STAT3-luciferase reporter, luminescence; host cell line lacks STAT1;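 active means inhibition above the mean inhibition across all screened compounds plus 3 SD, cut at about 44% in these data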;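 further: 0% = DMSO only wells and 100% = 100 µM nifuroxazide control wells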
STAT1 blocker = inhibitors of IFN-gamma induced STAT1 signaling | NIH 3T3 STAT1-luciferase reporter, luminescence | inhibition, % at 5.5 µM | 0.35% of 200,000 active;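 active means inhibition above a set limit, the mean inhibition across all tested compounds plus 3 SD, cut at about 34% in these data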;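 further: 0% = IFN-gamma with DMSO and 100% = IFN-gamma with 300 µM nifuroxazide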
STAT3 act = STAT3 signaling activation; activation (% of control), % at 5.6 µM; U3A cells, IL-6 STAT3-luciferase reporter, luminescence; 100% = signal with IL-6 EC80 alone; 0.91% of 190,000 active;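 active means activation above the screen-wide mean of compound activation plus 3 SD, cut at about 130% in these data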;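 further: 0% = background luminescence of wells with medium and substrate only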
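Material: STAT3-luciferase reporter U3A cells; Probe or stimulus: IL-6 (33 ng/mL); Incubation: compound pre-incubation 1 h before IL-6, then 6 h stimulation at 37 °C; Technique: luminescence from STAT3-driven luciferase reporter; Evaluation: % activation versus median of IL-6-stimulated wells; Controls: IL-6-only high control.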
APP 5'UTR act = APP 5'UTR luciferase reporter activation. SH-SY5Y APP 5'UTR luciferase reporter, luminescence; zero percent = DMSO vehicle wells. activation, % at 2 µM. 1% of 190,000 active;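 active means activation above a set limit, based on mean plus 3 SD of controls, cut at about 140% in these data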
* hit, by the source's call; x = no result given. In the library only some 5.1% were active in any assay of this set; here they are far more common.

SMILES | STAT1 act | NF-kB expr up | STAT3 inh | STAT1 blocker | STAT3 act | APP 5'UTR act
Fc1cccc(F)c1CSc1nc2ccccc2[nH]1 | 145* | 7.2* | 11 | -48 | 89 | 156*
O=C(CCc1ccccc1)Nc1cccc(NC(=O)CCc2ccccc2)c1 | 96 | 0.82 | 5 | 4 | 101 | -12
O=C(c1ccco1)[C@@H]1[C@@H]2C(=O)N(c3ccc(F)cc3)C(=O)[C@@H]2[C@H]2C=Cc3ccccc3N21 | 88 | 1.1 | -4 | 14 | 109 | 21
CS(=O)(=O)N1CCC(C(=O)Nc2ccc(Cl)c(Cl)c2)CC1 | 103 | 1.1 | 2 | -2 | 99 | 12
Oc1ccccc1CNc1cnc2ccccc2c1 | 103 | 3.6* | 21 | -6 | 85 | 71
CCC(C)(C#CCN1CCCCC1)OC(C)=O (stereo not given) | 105 | 1 | -4 | -6 | 105 | 31
CN1/C(=C\C=O)C(C)(C)c2ccccc21 | 87 | 0.97 | 7 | 14 | 98 | -10
Cc1ccccc1-c1nc(-c2cccnc2)no1 | 139* | 3.7* | -11 | -43 | 112 | 76
Brc1ccc(-c2nc(-c3ccccc3)no2)o1 | 149* | 4.1* | -12 | -53 | 114 | 143*
Cc1ccc(C(=O)CCNc2ccc(F)c(Cl)c2)o1 | 107 | 5.4* | 20 | -6 | 87 | 31
Clc1ccc(CSc2ccc(-c3ccco3)nn2)cc1 | 122 | 1.9 | 7 | -25 | 97 | 5
Cc1ccc(NC(=O)c2oc3ccccc3c2NC(=O)C2CCCO2)cc1C (stereo not given) | 127 | x | 6 | -32 | 99 | 176*
O=c1c(-c2ccc(F)cc2)coc2cc(O)ccc12 | 146* | 2.7 | 10 | -50 | 95 | 111
Cc1ccc(Nc2nc(COC(=O)COc3ccc(C=O)cc3)cs2)cc1 | 131* | 2.1 | -3 | -35 | 102 | 32
COc1ccc(-n2cc(CNCc3cnc4ccccn34)c(-c3cccc(F)c3)n2)cc1 | 105 | 0.77 | 4 | -8 | 100 | 5
O=C1CN(C(=S)NC(=O)c2ccc(-c3ccccc3)cc2)CCN1 | 133* | 1.6 | 9 | -38 | 100 | 19
O=C(N/C(=C\c1cccc([N+](=O)[O-])c1)C(=O)N1CCOCC1)c1ccc([N+](=O)[O-])cc1 | 131* | 0.68 | -11 | -35 | 117 | 0
O=C(CSc1nnc2ccccn12)N1CCc2ccccc21 | 135* | 2.4 | -13 | -36 | 113 | 105
CCOC(=O)CSc1nc2c(sc3ccc([N+](=O)[O-])cc32)c(=O)n1Cc1ccco1 | 104 | 1.2 | -1 | -5 | 103 | 11
COc1ccccc1OCCCC(=O)Nc1ccc([N+](=O)[O-])cc1Br | 89 | 0.76 | 9 | 12 | 100 | 6
NCCCC[C@@H](C(=O)N1CCNCC1)n1cc([C@@H](N)CO)nn1 | 106 | 0.97 | x | -5 | x | 21
O=C(NC1CCCCC1)c1cc(-c2ccco2)on1 | 130* | 2.6 | 12 | -33 | 95 | 60
Cc1nn(Cc2c(F)c(F)c(F)c(F)c2F)c(C)c1NC(=O)c1cccc(COc2ccccc2Cl)c1 | 104 | 2.1 | 32 | -4 | 76 | 151*
S=C(NCCc1ccccn1)Nc1cccc(Cl)c1 | 92 | 1.1 | 20 | 8 | 85 | 0
CC(C)N(Cc1nccn1C)C(=O)CCc1nnc(CCCc2ccccc2)o1 | 137* | 2.7 | -8 | -40 | 112 | 44
SMILES | STAT1 act | NF-kB expr up | STAT3 inh | STAT1 blocker | STAT3 act | APP 5'UTR act
COCCOCCn1c(/C=C/c2ccccc2)nc2ccccc21 | 135* | 6* | 31 | -42 | 78 | 166*
Cc1ccc(Oc2ccccc2/C=C/C(=O)O)cc1 | 95 | 1 | 1 | 6 | 104 | x
Cc1occc1C(=O)Nc1ccc(Br)cc1F | 130* | 1.8 | 7 | -32 | 99 | 26
N#Cc1c(N)nc2c(c1-c1ccc3c(c1)OCO3)CCc1ccccc1-2 | 89 | 1.1 | 10 | 12 | 92 | x
Cc1ccc(SCc2cc(=O)n3ccsc3n2)c(C)c1 | 134* | 2.2 | 4 | -38 | 96 | 52
CC(C)(C)c1nn2cnnc2n(/N=C/c2ccccc2)c1=O | 102 | 1.3 | 1 | -2 | 99 | 19
Cc1ccccc1-c1nc2sc3c(c2c(=O)n1N)CCCC3 | 146* | 1.5 | -8 | -50 | 104 | 150*
CC(=O)c1c(N2CCN(c3ccccn3)CC2)nc(=S)n(-c2ccccc2)c1C | 106 | 1 | 9 | -9 | 95 | -22
CC(C)OC(=O)/C(C#N)=C/c1c[nH]c2ccccc12 | 99 | 1.3 | 0 | 1 | 100 | 0
Cc1ccc2oc(-c3ccccc3)c(C(=O)O)c(=O)c2c1 | 124 | 4* | -24 | -27 | 123 | 166*
CC(Nc1cccc2ccccc12)C(=O)N/N=C/c1ccc([N+](=O)[O-])cc1 (stereo not given) | 93 | 0.85 | -11 | 8 | 113 | 6
COc1ccc(/C(C)=N/Nc2cccc(C(=O)O)c2)cc1OC | 107 | 1.1 | -5 | -9 | 112 | 217*
CCOC(=O)CC1C(=O)NCCN1Cc1cccs1 (stereo not given) | 100 | 1.5 | 1 | -3 | 103 | 1
Cc1cc(C(=O)CSc2nnc3ccccn23)c(C)n1-c1ccccc1 | 41 | 0.41 | 96* | 67* | 18 | -20
CC1CCc2nc3sc4c(c3c(N)c2C1)CCCC4 (stereo not given) | 122 | 1.6 | 15 | -24 | 94 | 31
CN(C)CCSc1nnc(-c2ccccc2)o1 | 115 | 1.8 | -9 | -14 | 113 | 29
CN1C(=O)/C(=C/C=C2\SCCN2C)N(C)C1=S | 132* | 5.3* | -5 | -34 | 105 | 75
CSc1ccc(C(=O)/C=C/c2ccc(N)cc2)cc1 | 114 | 10* | 6 | -15 | 98 | 117
CCOC(=O)c1nn(-c2ccc(F)cc2)cc1O | 98 | 1.4 | 1 | 0 | 107 | 8
CCOC(=O)CSc1ncc(-c2ccc([N+](=O)[O-])cc2)[nH]1 | 96 | 0.98 | 6 | 4 | 97 | -9
CCCCOC(=O)Nc1ccc(N2CCCCC2)cc1 | 140* | 6.1* | 10 | -44 | 94 | 103
Oc1ccc(N2CCN(C(=S)NCCc3ccccc3)CC2)cc1 | 87 | 4.7* | 14 | 15 | 98 | -1
CC(=O)OCC(=O)c1c[nH]c2ccccc12 | 95 | 1 | -19 | 4 | 117 | 7
N#Cc1c(/N=C/c2cc3ccccc3s2)sc2c1CCC2 | 118 | 0.76 | 5 | -20 | 98 | 12
COCCNc1c(-c2ccc(OC)c(OC)c2)nc2ccc(Cl)cn12 | 94 | 0.87 | 24 | 5 | 83 | 2
O=C(NC1=NCCS1)c1sc2cc(Cl)cc(Cl)c2c1Cl | 98 | 1.2 | -2 | 2 | 104 | -9
